# Article PMC4894846 (Nature cell biology, 2014)
# Values joined by “and” are separate entries in the source; they are usually repeats but may differ in a detail not shown here. Identical values can stand only once.
# Columns and labels:
# Pfa1 cells [1] = assay: Cell death elicited by ferroptosis-inducing agents; format: cell-based, mouse; conditions: for Induction of cell death through GSH depletion: Pfa1 cells; for Prevention of cell death elicited by FINs: erastin 2.5 μM, BSO 20 μM, RSL3 20 nM, DFO 10 μM, Fer1 0.1 μM, αToc 1 μM, Nec1 20 μM, Z-VAD-FMK 50 μM
# [2] = system: TAM-inducible Gpx4−/− cells (Pfa1); assay: Rescue of cell death induced by TAM-inducible Gpx4 deletion in Pfa1 cells; format: cell-based, mouse; conditions: 1 μM TAM, viability 72 h after knockout induction
# Gpx4−/− cells = assay: Lipid peroxidation in Gpx4−/− cells; format: cell-based, mouse; conditions: 48 h after knockout induction; Liproxstatin-1 50 nM
# In short: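 Gpx4 loss is induced in TAM-inducible Pfa1 cells grown in dishes in DMEM with 10% FBS. Test compound is present during induction. At 48 h after knockout induction, cells are washed, stained with BODIPY 581/591 C11 for 1 h, and probe oxidation is measured by flow cytometry.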
# HepG2 cells = assay: Cytotoxicity in HepG2 cells; format: cell-based; conditions: 72 h incubation
# In short: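 Cells are incubated with increasing concentrations of the test compound for 72 h. Viability is then read with the AquaBluer live-cell indicator. TC50 is derived by curve fitting.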
# hERG channel = hERG channel (Homo sapiens, UniProt Q12809); assay: hERG patch clamp assay; format: cell-based; conditions: read-out: hERG patch clamp assay IC50
# hERG channel, sequence (Q12809 whole entry): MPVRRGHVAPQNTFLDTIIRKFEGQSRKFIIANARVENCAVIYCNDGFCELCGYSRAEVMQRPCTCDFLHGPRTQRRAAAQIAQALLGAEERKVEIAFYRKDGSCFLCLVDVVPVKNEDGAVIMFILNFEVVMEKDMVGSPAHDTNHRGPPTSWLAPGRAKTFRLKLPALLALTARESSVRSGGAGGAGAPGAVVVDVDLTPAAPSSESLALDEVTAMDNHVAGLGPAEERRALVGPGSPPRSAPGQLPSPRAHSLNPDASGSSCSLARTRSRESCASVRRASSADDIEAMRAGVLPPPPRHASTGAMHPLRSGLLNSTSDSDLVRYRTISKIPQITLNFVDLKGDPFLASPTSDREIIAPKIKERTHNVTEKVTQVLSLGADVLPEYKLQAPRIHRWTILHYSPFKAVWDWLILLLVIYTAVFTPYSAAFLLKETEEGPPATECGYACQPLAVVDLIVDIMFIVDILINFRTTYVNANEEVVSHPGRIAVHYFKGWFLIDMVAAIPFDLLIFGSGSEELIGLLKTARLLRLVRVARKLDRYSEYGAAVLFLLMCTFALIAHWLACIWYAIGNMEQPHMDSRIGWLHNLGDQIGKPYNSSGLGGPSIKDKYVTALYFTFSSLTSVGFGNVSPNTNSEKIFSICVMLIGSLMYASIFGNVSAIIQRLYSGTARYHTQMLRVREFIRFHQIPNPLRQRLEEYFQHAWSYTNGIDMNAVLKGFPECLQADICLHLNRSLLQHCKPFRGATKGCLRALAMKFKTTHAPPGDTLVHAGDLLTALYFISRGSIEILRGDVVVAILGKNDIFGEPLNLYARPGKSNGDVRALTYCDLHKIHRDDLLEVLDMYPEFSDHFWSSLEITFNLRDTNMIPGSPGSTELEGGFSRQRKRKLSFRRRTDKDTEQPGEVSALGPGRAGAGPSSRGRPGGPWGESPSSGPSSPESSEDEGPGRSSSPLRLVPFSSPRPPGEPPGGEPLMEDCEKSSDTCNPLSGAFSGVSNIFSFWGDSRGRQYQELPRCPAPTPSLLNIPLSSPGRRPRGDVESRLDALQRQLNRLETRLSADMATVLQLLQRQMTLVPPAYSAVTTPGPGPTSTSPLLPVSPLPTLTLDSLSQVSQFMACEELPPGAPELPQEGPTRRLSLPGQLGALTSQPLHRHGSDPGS
# CYP450 2C9 = CYP450 2C9 (Homo sapiens, UniProt P11712); assay: CYP450 inhibition 2C9; format: in vitro ADME; conditions: read-out: CYP450 inhibition 2C9 IC50
# CYP450 2C9, sequence (P11712 whole entry): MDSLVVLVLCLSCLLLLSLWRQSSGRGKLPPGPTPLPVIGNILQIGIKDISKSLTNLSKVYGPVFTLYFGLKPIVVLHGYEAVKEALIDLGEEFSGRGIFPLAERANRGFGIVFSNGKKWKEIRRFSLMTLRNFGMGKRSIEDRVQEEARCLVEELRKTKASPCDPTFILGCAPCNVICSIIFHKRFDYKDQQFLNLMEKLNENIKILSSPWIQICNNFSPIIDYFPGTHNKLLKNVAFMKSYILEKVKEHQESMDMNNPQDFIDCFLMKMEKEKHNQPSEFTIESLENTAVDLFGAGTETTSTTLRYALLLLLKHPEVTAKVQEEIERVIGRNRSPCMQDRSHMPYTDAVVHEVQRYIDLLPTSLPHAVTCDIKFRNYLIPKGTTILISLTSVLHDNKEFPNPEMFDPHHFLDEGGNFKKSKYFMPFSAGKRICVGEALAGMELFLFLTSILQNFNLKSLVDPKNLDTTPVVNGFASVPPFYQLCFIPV
# CYP450 2D6 = CYP450 2D6 (Homo sapiens, UniProt P10635); assay: CYP450 inhibition 2D6; format: in vitro ADME; conditions: read-out: CYP450 inhibition 2D6 IC50
# CYP450 2D6, sequence (P10635 whole entry): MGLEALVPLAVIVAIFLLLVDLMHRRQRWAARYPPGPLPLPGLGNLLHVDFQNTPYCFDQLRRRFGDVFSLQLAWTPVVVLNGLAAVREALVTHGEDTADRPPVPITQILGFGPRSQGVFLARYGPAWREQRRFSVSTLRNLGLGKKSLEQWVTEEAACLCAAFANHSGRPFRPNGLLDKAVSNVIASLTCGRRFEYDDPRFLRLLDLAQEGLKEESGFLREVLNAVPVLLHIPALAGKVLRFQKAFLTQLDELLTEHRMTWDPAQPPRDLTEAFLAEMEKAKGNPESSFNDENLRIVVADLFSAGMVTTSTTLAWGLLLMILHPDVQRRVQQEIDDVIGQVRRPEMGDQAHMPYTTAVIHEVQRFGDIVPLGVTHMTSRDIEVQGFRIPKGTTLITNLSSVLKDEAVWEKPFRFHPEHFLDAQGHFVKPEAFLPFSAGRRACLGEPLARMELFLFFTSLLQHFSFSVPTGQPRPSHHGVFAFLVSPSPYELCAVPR
# CYP450 3A4 = CYP450 3A4 (Homo sapiens, UniProt P08684); assay: CYP450 inhibition 3A4; format: in vitro ADME; conditions: read-out: CYP450 inhibition 3A4 IC50
# CYP450 3A4, sequence (P08684 whole entry): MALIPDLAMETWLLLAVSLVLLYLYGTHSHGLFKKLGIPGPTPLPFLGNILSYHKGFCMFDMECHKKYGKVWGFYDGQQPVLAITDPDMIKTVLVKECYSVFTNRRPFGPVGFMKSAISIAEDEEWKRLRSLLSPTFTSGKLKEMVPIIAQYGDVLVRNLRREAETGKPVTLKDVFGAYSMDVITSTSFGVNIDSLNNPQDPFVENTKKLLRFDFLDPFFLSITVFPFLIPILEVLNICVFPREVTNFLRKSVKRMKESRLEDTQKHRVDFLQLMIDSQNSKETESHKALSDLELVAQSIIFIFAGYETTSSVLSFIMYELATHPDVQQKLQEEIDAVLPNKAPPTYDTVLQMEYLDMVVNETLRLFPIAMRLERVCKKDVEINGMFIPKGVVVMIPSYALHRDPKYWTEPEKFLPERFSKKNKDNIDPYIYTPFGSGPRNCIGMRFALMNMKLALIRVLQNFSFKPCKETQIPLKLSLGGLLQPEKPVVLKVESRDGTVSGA
# CYP450 1A = assay: CYP450 inhibition 1A; format: in vitro ADME; conditions: read-out: CYP450 inhibition 1A IC50
# CYP450 2C19 = CYP450 2C19 (Homo sapiens, UniProt P33261); assay: CYP450 inhibition 2C19; format: in vitro ADME; conditions: read-out: CYP450 inhibition 2C19 IC50
# CYP450 2C19, sequence (P33261 whole entry): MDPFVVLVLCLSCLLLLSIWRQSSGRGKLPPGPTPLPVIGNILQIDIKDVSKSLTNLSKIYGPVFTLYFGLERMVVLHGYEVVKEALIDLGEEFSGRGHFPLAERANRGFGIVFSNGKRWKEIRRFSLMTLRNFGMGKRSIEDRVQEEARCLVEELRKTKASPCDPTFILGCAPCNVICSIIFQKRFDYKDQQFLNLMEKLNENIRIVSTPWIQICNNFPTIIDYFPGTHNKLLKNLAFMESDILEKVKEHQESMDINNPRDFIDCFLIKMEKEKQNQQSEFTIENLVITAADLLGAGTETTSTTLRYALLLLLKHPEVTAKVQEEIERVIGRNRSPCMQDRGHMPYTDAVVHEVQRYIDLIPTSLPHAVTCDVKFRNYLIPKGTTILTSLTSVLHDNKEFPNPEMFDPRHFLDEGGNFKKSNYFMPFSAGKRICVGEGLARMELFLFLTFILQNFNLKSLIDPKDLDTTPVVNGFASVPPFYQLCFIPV
# Mouse pharmacokinetics = format: in vivo
# L929 cells = assay: TNFα/Z-VAD-FMK-induced necroptosis in L929 cells; format: cell-based; conditions: Liproxstatin-1 1 μM; TNFα 5 ng ml^−1 + Z-VAD-FMK 50 μM; 8 h
# Pfa1 cells [3] = assay: Cell death induced by staurosporine and H2O2; format: cell-based, mouse; conditions: Liproxstatin-1 200 nM; staurosporine 0.2 μM, H2O2 200 μM; 24 h
# In short: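 Gpx4-proficient (non-induced) Pfa1 mouse cells, kept in DMEM with 10% FBS. The test compound is given together with the death trigger: BSO 10 μM, erastin 1 μM or RSL3 0.5 μM, or staurosporine 0.2 μM or H2O2 200 μM. Viability is read 24 h after treatment. Mean ± s.d. of n = 3 wells; representative of at least four independent experiments.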
# [4] = system: primary human renal proximal tubule epithelial cells (HRPTEpiCs); assay: Viability of HRPTEpiCs treated with RSL3; format: cell-based; conditions: 24 h
# In short: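 Primary human renal proximal tubule epithelial cells, cultured per supplier recommendations. Cells are exposed to RSL3 with or without test compound, and viability is read by AquaBluer 24 h after treatment. Mean ± s.d. of n = 3 wells; representative of three independent experiments.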
# HRPTEpiCs = assay: RSL3-induced lipid oxidation in HRPTEpiCs; format: cell-based, human; conditions: RSL3 0.2 μM; 24 h
# In short: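 Primary human renal proximal tubule epithelial cells, cultured per supplier recommendations. Cells are treated with RSL3 (0.2 μM) with or without test compound. After 24 h, cells are stained with BODIPY 581/591 C11 for 1 h and lipid oxidation is measured by flow cytometry. Representative of four independent experiments.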
# CreERT2;Gpx4fl/fl mice = assay: In vivo rescue of TAM-induced CreERT2; parameters: species or system mouse; conditions: 10 mg kg^−1 i.p. daily
# In short: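 CreERT2;Gpx4fl/fl mice receive 0.5 mg TAM in Miglyol on days 1 and 3. From day 4, the test compound (10 mg kg−1) or vehicle (1% DMSO in PBS) is given i.p. once daily, with injections and scoring blinded. Survival is compared by log-rank/Gehan–Breslow–Wilcoxon tests (n = 12 vehicle, n = 13 treated; run twice). Kidney TUNEL+ cells are counted 9 days after TAM.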
# C57BL/6J mice = assay: Hepatic ischaemia/reperfusion injury model; format: in vivo, mouse; conditions: 90 min ischaemia, 24 h reperfusion
# In short: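 Male C57BL/6J mice, 8–10 weeks old, 22–24 g, randomised; operators blinded. Under xylazine/ketamine, an atraumatic clip is placed across the portal vein, hepatic artery and bile duct above the right lateral lobe branch. Reperfusion follows 90 min of ischaemia. At 24 h, serum ALT/AST is measured and necrotic area is scored (n = 17 and n = 5). Mean ± s.e.m.; one-way ANOVA with Dunnett's post-test.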
# [5] = system: PZL cells (CreERT2;Gpx4fl/fl/Alox15−/−); assay: Cell death on TAM-induced Gpx4 deficiency in PZL cells; format: cell-based, mouse
# Rip1−/− cells = assay: FIN/RSL3-induced ferroptosis in Rip1−/− cells; format: cell-based; conditions: RSL3 1 μM; 6 h pre-treatment; viability at 24 h
smiles,measurement,setting,value
"CCCCS(=N)(=O)CCC(N)C(=O)O [BSO, L-buthionine sulphoximine]",Induction of cell death through GSH depletion,Pfa1 cells [1],efficiently triggered rapid cell death
CC(=O)N(O)C/C=C/c1cccc(Oc2ccccc2)c1 [BWA4C],Rescue of cell death in response to Gpx4 deletion,[2],prevented cell death
"CC(=O)N(O)CCCCCNC(=O)CCC(=O)N(O)CCCCCNC(=O)CCC(=O)N(O)CCCCCN [DFO, deferoxamine]",Rescue of cell death in response to Gpx4 deletion,[2],cell death could also be inhibited
same,Prevention of cell death elicited by FINs,Pfa1 cells [1]; 24 h,can be prevented
same,Effect on lipid peroxidation (BODIPY 581/591 C11 oxidation),Gpx4−/− cells,could be ameliorated
"CCOC(=O)c1ccc(NC2CCCCC2)c(N)c1 [Fer1, ferrostatin-1]",Rescue of cell death in response to Gpx4 deletion,[2],rescued Gpx4^−/− cells from cell death
same,Prevention of cell death elicited by FINs,Pfa1 cells [1]; 24 h,can be prevented
same,Effect on lipid peroxidation (BODIPY 581/591 C11 oxidation),Gpx4−/− cells,could be ameliorated
Clc1cccc(CN=C2Nc3ccccc3NC23CCNCC3)c1 [Liproxstatin-1],Cytotoxicity in HepG2 cells TC50,HepG2 cells,6 µM
same,IC50,hERG channel,> 25 µM
same,IC50,CYP450 2C9,> 25 µM
same,IC50,CYP450 2D6,4.1 µM
same,IC50,CYP450 3A4,> 25 µM
same,IC50,CYP450 1A,> 25 µM
same,IC50,CYP450 2C19,> 25 µM
same,Bioavailability,Mouse pharmacokinetics,52%
same,C,Mouse pharmacokinetics; i.v. 1 mg kg^−1,0.4 µg/mL
same,MRTINF (mean residence time extrapolated to infinity),Mouse pharmacokinetics; i.v. 1 mg kg^−1,4.9 h
same,Total Cl,Mouse pharmacokinetics; i.v. 1 mg kg^−1,128 ml h^−1 and 66 ml min^−1 kg^−1
same,V,Mouse pharmacokinetics; i.v. 1 mg kg^−1,849 mL
same,Vss,Mouse pharmacokinetics; i.v. 1 mg kg^−1,629 mL
same,t1/2,Mouse pharmacokinetics; i.v. 1 mg kg^−1,4.6 h
same,Cmax,Mouse pharmacokinetics; p.o. 5 mg kg^−1,80 ng/mL
same,Tmax,Mouse pharmacokinetics; p.o. 5 mg kg^−1,2 h
same,Rescue of cell death in response to Gpx4 deletion,[2],inhibit ferroptosis in the low nanomolar range
same,Protection against FINs,"Pfa1 cells [1]; Liproxstatin-1 200 nM, BSO 10 μM, erastin 1 μM, RSL3 0.5 μM, 24 h",protects against FINs
same,Effect on lipid peroxidation (BODIPY 581/591 C11 oxidation),Gpx4−/− cells,completely prevents lipid peroxidation
same,Effect on necroptosis,L929 cells,does not prevent necroptosis
same,Rescue of cell death induced by staurosporine and H2O2,Pfa1 cells [3],fails to rescue cell death
same,Protection from RSL3-induced cell death,[4]; Liproxstatin-1 100 nM,able to protect
same,Effect on RSL3-induced BODIPY 581/591 C11 oxidation,HRPTEpiCs,could be blocked
same,Median survival,"CreERT2;Gpx4fl/fl mice; vehicle-treated 11 days, P <0.0001",14 days
same,TUNEL+ cells in kidney compared with vehicle,CreERT2;Gpx4fl/fl mice; day 9 after TAM treatment,strongly reduced number of TUNEL+ cells
same,"Tissue injury (AST/ALT, necrotic area)",C57BL/6J mice,mitigated tissue injury
CCCCCCCCCCCCCCCCOCC(COCC(F)(F)F)OP(=O)(O)OC (stereo not drawn) [MJ33],Rescue of cell death in response to Gpx4 deletion,[2],prevented cell death
CC(C)c1ccc2c(c1)c(SC(C)(C)C)c(CC(C)(C)C(=O)O)n2Cc1ccc(Cl)cc1 [MK886],Rescue of cell death in response to Gpx4 deletion,[2],prevented cell death
"CC(=O)N[C@@H](CS)C(=O)O [NAC, N-acetylcysteine]",Rescue of cell death of PZL cells on Gpx4 deficiency,[5],could not be rescued
"CN1C(=O)C(Cc2c[nH]c3ccccc23)NC1=S (stereo not drawn) [Nec1, necrostatin-1]",Rescue of cell death in response to Gpx4 deletion,[2],rescued Gpx4^−/− cells from cell death
same,Prevention of cell death elicited by FINs,Pfa1 cells [1]; 24 h,can be prevented
same,Prevention of ferroptosis in Rip1−/− cells,Rip1−/− cells,ferroptosis could be prevented
CN1C(=O)NC(Cc2c[nH]c3c(Cl)cccc23)C1=O (stereo not drawn) [Nec1s],Rescue of cell death in response to Gpx4 deletion,[2],did not protect
c1ccc2c(c1)SCc1c-2[nH]c2ccccc12 [PD146176],Rescue of cell death in response to Gpx4 deletion,[2],prevented cell death
"COC(=O)c1ccc([C@@H]2c3[nH]c4ccccc4c3C[C@@H](C(=O)OC)N2C(=O)CCl)cc1 [RSL3, (1S, 3R)-RSL3, reference compound]",Induction of cell death in HRPTEpiCs,[4],efficiently triggered cell death
CCOc1ccccc1-n1c(C(C)N2CCN(C(=O)COc3ccc(Cl)cc3)CC2)nc2ccccc2c1=O (stereo not drawn) [erastin],Induction of cell death through GSH depletion,Pfa1 cells [1],efficiently triggered rapid cell death
CC(c1cc2ccccc2s1)N(O)C(N)=O (stereo not drawn) [zileuton],Rescue of cell death in response to Gpx4 deletion,[2],prevented cell death
"Cc1c(C)c2c(c(C)c1O)CC[C@@](C)(CCC[C@H](C)CCC[C@H](C)CCCC(C)C)O2 [αToc, α-tocopherol]",Rescue of cell death in response to Gpx4 deletion,[2],cell death could also be inhibited
same,Prevention of cell death elicited by FINs,Pfa1 cells [1]; 24 h,can be prevented
same,Rescue of cell death of PZL cells on Gpx4 deficiency,[5],rescued
